Laboratory results: ChEMBL document CHEMBL4673335, “Store-Operated Calcium Entry as a Therapeutic Target in Acute Pancreatitis: Discovery and Development of Drug-Like SOCE Inhibitors” (J Med Chem, 2020)
pIC50: −log10 of the molar value. Activity calls are given as the source filed them. No cut-off for these calls is given here.

Legend:
[1] = target: T1, ORAI1/STIM1 (Homo sapiens) (UniProt Q96D31+Q13586); test: Inhibition of STIM1/Orai1 (unknown origin) expressed in HEK293 cells assessed as reduction in tBHQ-induced calcium response at 10 uM relative to control; format: cell-based
Procedure, shortened: (§1)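 HEK cells, calcium imaging by fluorescence microscopy. Ca2+ added after 600 s and intracellular levels recorded. Traces averaged over 200 cells, then scored as AUC, peak amplitude and slope of the Ca2+ rise versus untreated control. Compound working solutions diluted from a 50 mM DMSO stock to 0.1% DMSO in physiologic buffer.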

HEK293 [2] = test: Cytotoxicity in HEK293 cells assessed as cell viability at 10 uM after 24 hrs by MTT assay; format: cell-based; conditions: human, hek293, 24 h
Procedure, shortened: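 MTT viability assay. HEK cells seeded at 20,000 per well, treated 24 h after plating for a further 24 h. MTT at 0.25 mg/mL final for 60 min at 37 °C. Crystals dissolved in isopropyl alcohol/HCl (1 M), absorbance read at 570 nm. Compounds diluted to 0.1% DMSO in culture medium.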

[3] = Thermodynamic aqueous solubility; format: physicochemical; conditions: read-out: Therm_solubility
Procedure, shortened: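 About 3 mg compound in 3 mL deionized water, vortexed, sonicated 5 min, then shaken overnight at 25 °C. Filtered through a 0.22 μm membrane, DMSO added, diluted about 1:10 in water. Quantified by LC–UV against DMSO standard solutions.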

[4] = Metabolic stability in mouse liver microsomes assessed as compound remaining after 1 hr; format: ADME, Microsome; conditions: read-out: Stabilty
Procedure, shortened: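 Pooled male CD-1 mouse liver microsomes (20 mg/mL protein stock), NADPH-activated. Substrate at 5 μM. Residual parent measured after 1 h incubation.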

HEK293 [5] = test: Cytotoxicity in HEK293 cells assessed as cell viability at 50 uM after 72 hrs in presence of excess uridine by MTT assay; format: cell-based; conditions: human, hek293, 72 h
Procedure, shortened: (§2)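 MTT viability in HEK cells after 72 h treatment at 50 μM, with or without 100 μM uridine. MTT at 0.25 mg/mL final for 60 min at 37 °C, solubilized in isopropyl alcohol/HCl (1 M), absorbance read at 570 nm. Mean ± SEM, Student t-test against control.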

HEK293 [6] = test: Cytotoxicity in HEK293 cells assessed as cell viability at 50 uM after 72 hrs by MTT assay; format: cell-based; conditions: human, hek293, 72 h; procedure, shortened: as §2
[7] = target: T1, ORAI1/STIM1 (Homo sapiens); test: Inhibition of STIM1/Orai1 (unknown origin) expressed in HEK293 cells assessed as reduction in tBHQ-induced calcium response by measuring decrease in calcium entry AUC at 10 uM relative to control; format: cell-based; procedure, shortened: as §1
[8] = target: T1, ORAI1/STIM1 (Homo sapiens); test: Inhibition of STIM1/Orai1 (unknown origin) expressed in HEK293 cells assessed as reduction in tBHQ-induced calcium response by measuring decrease in peak amplitude of calcium entry at 10 uM relative to control; format: cell-based; procedure, shortened: as §1
[9] = target: T1, ORAI1/STIM1 (Homo sapiens); test: Inhibition of STIM1/Orai1 (unknown origin) expressed in HEK293 cells assessed as reduction in tBHQ-induced calcium response by measuring decrease in slope of calcium entry at 10 uM relative to control; format: cell-based; procedure, shortened: as §1
ORAI1/STIM1 = ORAI1/STIM1 (Homo sapiens, UniProt Q13586+Q96D31); test: Inhibition of STIM1/Orai1 (unknown origin) expressed in HEK293 cells assessed as reduction in tBHQ-induced calcium response; format: cell-based
[10] = dose 3.0 µM, in the assay text read “at 3 uM” for “at 10 uM”

T1 sequence (Q13586 23-685 partner limits assumed): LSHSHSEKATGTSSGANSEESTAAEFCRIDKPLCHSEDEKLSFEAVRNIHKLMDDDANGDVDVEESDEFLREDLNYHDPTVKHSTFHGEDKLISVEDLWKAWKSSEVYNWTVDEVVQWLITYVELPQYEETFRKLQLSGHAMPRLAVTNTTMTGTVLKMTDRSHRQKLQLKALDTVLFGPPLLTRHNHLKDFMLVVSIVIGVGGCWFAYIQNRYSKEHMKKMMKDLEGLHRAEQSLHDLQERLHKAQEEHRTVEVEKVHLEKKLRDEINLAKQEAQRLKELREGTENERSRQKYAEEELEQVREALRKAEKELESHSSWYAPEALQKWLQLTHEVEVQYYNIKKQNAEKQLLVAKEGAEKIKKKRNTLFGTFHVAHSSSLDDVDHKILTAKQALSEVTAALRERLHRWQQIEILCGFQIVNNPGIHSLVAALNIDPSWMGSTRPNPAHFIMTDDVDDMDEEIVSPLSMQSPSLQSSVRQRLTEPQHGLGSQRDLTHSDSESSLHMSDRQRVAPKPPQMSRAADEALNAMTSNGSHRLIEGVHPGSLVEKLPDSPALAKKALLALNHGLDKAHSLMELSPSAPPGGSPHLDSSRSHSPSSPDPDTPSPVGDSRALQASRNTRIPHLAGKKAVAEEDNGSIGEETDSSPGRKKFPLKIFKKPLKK
T1 sequence (Q96D31 whole entry): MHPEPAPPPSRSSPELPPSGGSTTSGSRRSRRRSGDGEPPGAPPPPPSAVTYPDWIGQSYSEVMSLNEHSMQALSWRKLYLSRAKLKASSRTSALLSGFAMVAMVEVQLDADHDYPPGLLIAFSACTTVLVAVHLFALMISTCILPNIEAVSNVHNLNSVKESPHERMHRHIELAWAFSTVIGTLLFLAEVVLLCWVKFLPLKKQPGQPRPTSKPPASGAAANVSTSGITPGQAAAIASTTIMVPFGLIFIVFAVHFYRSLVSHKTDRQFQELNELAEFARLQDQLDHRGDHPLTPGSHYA
Sequence of ORAI1/STIM1 (Q96D31 whole entry): as above
Sequence of ORAI1/STIM1 (Q13586 whole entry): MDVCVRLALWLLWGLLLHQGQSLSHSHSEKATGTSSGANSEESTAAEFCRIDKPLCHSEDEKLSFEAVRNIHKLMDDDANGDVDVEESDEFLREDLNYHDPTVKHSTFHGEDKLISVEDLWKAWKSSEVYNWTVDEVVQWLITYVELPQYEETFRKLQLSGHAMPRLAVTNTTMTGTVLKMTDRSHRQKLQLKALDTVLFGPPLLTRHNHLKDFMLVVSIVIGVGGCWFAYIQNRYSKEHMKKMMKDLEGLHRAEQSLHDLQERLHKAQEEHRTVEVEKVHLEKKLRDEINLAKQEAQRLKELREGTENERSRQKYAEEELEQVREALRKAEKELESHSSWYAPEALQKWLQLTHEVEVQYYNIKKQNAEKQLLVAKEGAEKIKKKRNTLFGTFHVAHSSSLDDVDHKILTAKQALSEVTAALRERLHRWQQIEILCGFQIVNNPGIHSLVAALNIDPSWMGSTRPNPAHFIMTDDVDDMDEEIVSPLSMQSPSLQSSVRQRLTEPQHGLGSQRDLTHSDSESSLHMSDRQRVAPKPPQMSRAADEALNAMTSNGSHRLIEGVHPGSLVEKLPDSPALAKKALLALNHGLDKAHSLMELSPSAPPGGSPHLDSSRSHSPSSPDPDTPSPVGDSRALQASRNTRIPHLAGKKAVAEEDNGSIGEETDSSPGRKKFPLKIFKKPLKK

O=C(O)c1cccc(-n2cc(-c3ccc(-c4ccc5c(c4)OCCO5)cc3)nn2)c1
inhibition ([1]; dose 10.0 µM): 81.1% | Activity (HEK293 [2]): 71.7%

COc1cccc(-c2ccc(-n3cc(-c4cccc(C(=O)[O-])c4)nn3)cc2)c1.[Na+]
solubility thermodynamic [3]: 856 µg/mL | remaining at 1 h [4]: 91%

O=C(O)c1cccc(-c2cn(-c3ccc(-c4cccc(O)c4)cc3)nn2)c1
inhibition [1, 10]: 0%

O=C(O)c1cccc(NC(=O)c2ccc(-c3ccc4c(c3)OCCO4)cc2)c1
inhibition ([1]; dose 10.0 µM): 22.6% | Activity (HEK293 [2]): 95.3% | Activity (HEK293 [5]): Non-Toxic

COc1ccccc1-c1ccc(-c2cn(-c3cccc(C(=O)O)c3)nn2)cc1
inhibition [1, 10]: 12%

Cc1c(-c2ccc(-c3ccccc3F)cc2)nc2ccc(F)cc2c1C(=O)O [BREQUINAR]
Activity (HEK293 [6]): Non-Toxic

COc1cccc(-c2ccc(-n3cc(-c4cccc(C(=O)O)c4)nn3)cc2)c1 [listing 1 of 2 here]
inhibition [1, 10]: 85.1% | inhibition [7]: Active | inhibition [8]: Active | inhibition [9]: Active

COc1ccc(F)c(-c2ccc(-n3cc(-c4cccc(C(=O)O)c4)nn3)cc2)c1
inhibition ([1]; dose 10.0 µM): 74.7% | inhibition [7]: Active | inhibition [8]: Active | inhibition [9]: Active

CSc1cccc(-c2ccc(-n3cc(-c4cccc(C(=O)O)c4)nn3)cc2)c1
inhibition [1, 10]: 23.6%

COc1ccc(OC)c(-c2ccc(-n3cc(-c4cccc(C(=O)O)c4)nn3)cc2)c1
inhibition ([1]; dose 10.0 µM): 76.2%

O=C(O)c1cccc(-n2cc(-c3ccc(-c4cccc5c4OCCO5)cc3)nn2)c1
inhibition ([1]; dose 10.0 µM): 44.1%

O=C(O)c1cccc(-c2cn(-c3ccc(-c4ccc5c(c4)OCCO5)cc3)nn2)c1
inhibition ([1]; dose 10.0 µM): 77.5% | inhibition [7]: Active | inhibition [8]: Active | inhibition [9]: Active

COc1ccc(OC)c(-c2ccc(-c3cn(-c4ccncc4)nn3)cc2)c1
inhibition ([1]; dose 10.0 µM): -1.7%

COc1ccc(OC)c(-c2ccc(-n3cc(-c4ccncc4F)nn3)cc2)c1
inhibition ([1]; dose 10.0 µM): -4.9%

COc1cccc(-c2ccc(-n3cc(-c4cccc(C(=O)O)c4)nn3)cc2)c1 [listing 2 of 2 here]
pIC50 (ORAI1/STIM1): 6.09 | Activity (HEK293 [6]): Non-Toxic | Activity (HEK293 [5]): Non-Toxic

COc1ccc(OC)c(-c2ccc(-c3cn(-c4ccnc(C(=O)O)c4)nn3)cc2)c1
inhibition ([1]; dose 10.0 µM): 57.2%

O=C(Nc1ccc(-n2nc(C(F)(F)F)cc2C(F)(F)F)cc1)c1ccncc1F
Activity (HEK293 [6]): Toxic | Activity (HEK293 [5]): Toxic

COc1cccc(-c2ccc(-c3cn(-c4cccc(C(=O)O)c4)nn3)cc2)c1
inhibition [1, 10]: 29.5%

O=C(O)c1cccc(-n2cc(-c3ccc(-c4ccc5c(c4)OCO5)cc3)nn2)c1
inhibition ([1]; dose 10.0 µM): 0%

O=C(O)c1cccc(-n2cc(-c3ccc(-c4ccccc4)cc3)nn2)c1
inhibition [1, 10]: 1.8%

O=C([O-])c1cccc(-c2cn(-c3ccc(-c4ccc5c(c4)OCCO5)cc3)nn2)c1.[Na+]
solubility thermodynamic [3]: 668 µg/mL | remaining at 1 h [4]: 94%

COc1cc(OC)cc(-c2ccc(-n3cc(-c4cccc(C(=O)[O-])c4)nn3)cc2)c1.[Na+]
solubility thermodynamic [3]: 18.7 µg/mL | remaining at 1 h [4]: 92%

COc1ccc(-c2ccc(-c3cn(-c4cccc(C(=O)O)c4)nn3)cc2)cc1OC
inhibition ([1]; dose 10.0 µM): 39.6%

O=C(O)c1cccc(-c2cn(-c3ccc(-c4ccc5c(c4)OCO5)cc3)nn2)c1
inhibition ([1]; dose 10.0 µM): 67.3%

COc1ccc(OC)c(-c2ccc(-n3cc(-c4ccccn4)nn3)cc2)c1
inhibition ([1]; dose 10.0 µM): 0%

CSc1cccc(-c2ccc(-c3cn(-c4cccc(C(=O)O)c4)nn3)cc2)c1
inhibition ([1]; dose 10.0 µM): 0%
